{"source": "ChEMBL document CHEMBL3425469", "about": "“Discovery of imidazo[2,1-b]thiazole HCV NS4B inhibitors exhibiting synergistic effect with other direct-acting antiviral agents” (J Med Chem, 2015)", "key": {"Hepatitis C virus [1]": {"test_system": "Hepatitis C virus", "assay": "Antiviral activity against Hepatitis C virus genotype 1b Con 1 infected in human HuH7 cells at 80 nM after 72 hrs by luciferase assay in presence of 12.5 uM clemizole", "assay_type": "functional, Hepacivirus hominis, Huh-7", "summary_of_the_method": "(§1)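 Huh-7 cells stably carrying a GT1b Con1 bicistronic luciferase replicon, seeded at 8000 cells/well. The test compound and the partner DAA are dosed orthogonally at various concentrations, final 0.5% DMSO, then incubated 72 h at 37°C. Bright-Glo luciferase read-out gives replicon inhibition as % of untreated control. Cytotoxicity is checked in parallel by CellTiter-Fluor. CI and DRI are derived by the Chou–Talalay median-effect method.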"}, "Hepatitis C virus [2]": {"test_system": "Hepatitis C virus", "assay": "Antiviral activity against Hepatitis C virus genotype 1b Con1 infected in human HuH7 cells after 72 hrs by luciferase assay", "assay_type": "functional, cell-based, Hepacivirus hominis", "conditions": "genotype 1b Con 1, Huh-7, 72 h", "summary_of_the_method": "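Huh-7 cells stably carrying a genotype 1b Con1 bicistronic luciferase replicon, seeded at 8000 cells/well. Compounds were added at 0.5% DMSO final and incubated at 37°C for 72 h. Read-out was Bright-Glo luciferase, with cell proliferation measured by CellTiter-Fluor. EC50 is the mean of at least two independent runs. Some values are given as percent inhibition at 10 µM.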"}, "Hepatitis C virus [3]": {"test_system": "Hepatitis C virus", "assay": "Antiviral activity against Hepatitis C virus genotype 1b Con 1 infected in human HuH7 cells at 10 nM after 72 hrs by luciferase assay in presence of 15 uM clemizole", "assay_type": "functional, Hepacivirus hominis, Huh-7", "summary_of_the_method": "(§2)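 Stable Con1 GT1b bicistronic luciferase replicon in Huh-7 cells, 8000 cells/well. Test compound and a marketed DAA or clemizole added alone or together at varied concentrations, 0.5% DMSO final. 72 h at 37°C, then luciferase read with Bright-Glo. Inhibition expressed as % of untreated control, with cytotoxicity run in parallel. CI and DRI derived by the Chou–Talalay median-effect method.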"}, "Hepatitis C virus [4]": {"test_system": "Hepatitis C virus", "assay": "Antiviral activity against Hepatitis C virus genotype 1b Con 1 infected in human HuH7 cells at 5 nM after 72 hrs by luciferase assay in presence of 7.5 uM clemizole", "assay_type": "functional, Hepacivirus hominis, Huh-7", "summary_of_the_method": "as §1"}, "Hepatitis C virus [5]": {"test_system": "Hepatitis C virus", "assay": "Antiviral activity against Hepatitis C virus genotype 1b Con 1 infected in human HuH7 cells at 10 nM after 72 hrs by luciferase assay in presence of 10 uM clemizole", "assay_type": "functional, Hepacivirus hominis, Huh-7", "summary_of_the_method": "as §2"}, "Hepatitis C virus [6]": {"test_system": "Hepatitis C virus", "assay": "Antiviral activity against Hepatitis C virus genotype 1b Con 1 infected in human HuH7 cells at 2.5 nM after 72 hrs by luciferase assay in presence of 240 nM sofobuvir", "assay_type": "functional, Hepacivirus hominis, Huh-7", "summary_of_the_method": "as §2"}, "Hepatitis C virus [7]": {"test_system": "Hepatitis C virus", "assay": "Antiviral activity against Hepatitis C virus genotype 1b Con 1 infected in human HuH7 cells at 40 nM after 72 hrs by luciferase assay in presence of 5 uM clemizole", "assay_type": "functional, Hepacivirus hominis, Huh-7", "summary_of_the_method": "as §1"}, "Hepatitis C virus [8]": {"test_system": "Hepatitis C virus", "assay": "Antiviral activity against Hepatitis C virus genotype 1b Con 1 infected in human HuH7 cells at 160 nM after 72 hrs by luciferase assay in presence of 0.02 nM daclatasvir", "assay_type": "functional, Hepacivirus hominis, Huh-7", "summary_of_the_method": "as §2"}, "Hepatitis C virus [9]": {"test_system": "Hepatitis C virus", "assay": "Antiviral activity against Hepatitis C virus genotype 1b Con 1 infected in human HuH7 cells at 40 nM after 72 hrs by luciferase assay in presence of 0.16 nM daclatasvir", "assay_type": "functional, Hepacivirus hominis, Huh-7", "summary_of_the_method": "as §1"}, "Hepatitis C virus [10]": {"test_system": "Hepatitis C virus", "assay": "Antiviral activity against Hepatitis C virus genotype 1b Con 1 infected in human HuH7 cells at 2.5 nM after 72 hrs by luciferase assay in presence of 17.5 uM clemizole", "assay_type": "functional, Hepacivirus hominis, Huh-7", "summary_of_the_method": "as §2"}, "Hepatitis C virus [11]": {"test_system": "Hepatitis C virus", "assay": "Antiviral activity against Hepatitis C virus genotype 1b Con 1 infected in human HuH7 cells at 5 nM after 72 hrs by luciferase assay in presence of 30 nM sofobuvir", "assay_type": "functional, Hepacivirus hominis, Huh-7", "summary_of_the_method": "as §1"}, "Hepatitis C virus [12]": {"test_system": "Hepatitis C virus", "assay": "Antiviral activity against Hepatitis C virus genotype 1b Con 1 infected in human HuH7 cells at 2.5 nM after 72 hrs by luciferase assay in presence of 10 uM clemizole", "assay_type": "functional, Hepacivirus hominis, Huh-7", "summary_of_the_method": "as §2"}, "Hepatitis C virus [13]": {"test_system": "Hepatitis C virus", "assay": "Antiviral activity against Hepatitis C virus genotype 1b Con 1 infected in human HuH7 cells at 5 nM after 72 hrs by luciferase assay in presence of 24 nM simeprevir", "assay_type": "functional, Hepacivirus hominis, Huh-7", "summary_of_the_method": "as §1"}, "Hepatitis C virus [14]": {"test_system": "Hepatitis C virus", "assay": "Antiviral activity against Hepatitis C virus genotype 1b Con 1 infected in human HuH7 cells at 160 nM after 72 hrs by luciferase assay in presence of 2160 nM sofobuvir", "assay_type": "functional, Hepacivirus hominis, Huh-7", "summary_of_the_method": "as §2"}, "Hepatitis C virus [15]": {"test_system": "Hepatitis C virus", "assay": "Antiviral activity against Hepatitis C virus genotype 1b Con 1 infected in human HuH7 cells at 160 nM after 72 hrs by luciferase assay in presence of 24 nM simeprevir", "assay_type": "functional, Hepacivirus hominis, Huh-7", "summary_of_the_method": "as §2"}, "Hepatitis C virus [16]": {"test_system": "Hepatitis C virus", "assay": "Antiviral activity against Hepatitis C virus genotype 1b Con 1 infected in human HuH7 cells at 20 nM after 72 hrs by luciferase assay in presence of 3 nM simeprevir", "assay_type": "functional, Hepacivirus hominis, Huh-7", "summary_of_the_method": "as §1"}, "Hepatitis C virus [17]": {"test_system": "Hepatitis C virus", "assay": "Antiviral activity against Hepatitis C virus genotype 1b Con 1 infected in human HuH7 cells at 10 nM after 72 hrs by luciferase assay in presence of 0.02 nM daclatasvir", "assay_type": "functional, Hepacivirus hominis, Huh-7", "summary_of_the_method": "as §2"}, "Hepatitis C virus [18]": {"test_system": "Hepatitis C virus", "assay": "Antiviral activity against Hepatitis C virus genotype 1b Con 1 infected in human HuH7 cells at 2.5 nM after 72 hrs by luciferase assay in presence of 120 nM sofobuvir", "assay_type": "functional, Hepacivirus hominis, Huh-7", "summary_of_the_method": "as §2"}, "Hepatitis C virus [19]": {"test_system": "Hepatitis C virus", "assay": "Antiviral activity against Hepatitis C virus genotype 1b Con 1 infected in human HuH7 cells at 160 nM after 72 hrs by luciferase assay in presence of 5 uM clemizole", "assay_type": "functional, Hepacivirus hominis, Huh-7", "summary_of_the_method": "as §2"}, "Hepatitis C virus [20]": {"test_system": "Hepatitis C virus", "assay": "Antiviral activity against Hepatitis C virus genotype 1b Con 1 infected in human HuH7 cells at 5 nM after 72 hrs by luciferase assay in presence of 12.5 uM clemizole", "assay_type": "functional, Hepacivirus hominis, Huh-7", "summary_of_the_method": "as §1"}, "Hepatitis C virus [21]": {"test_system": "Hepatitis C virus", "assay": "Antiviral activity against Hepatitis C virus genotype 1b Con 1 infected in human HuH7 cells at 5 nM after 72 hrs by luciferase assay in presence of 0.16 nM daclatasvir", "assay_type": "functional, Hepacivirus hominis, Huh-7", "summary_of_the_method": "as §1"}, "Hepatitis C virus [22]": {"test_system": "Hepatitis C virus", "assay": "Antiviral activity against Hepatitis C virus genotype 1b Con 1 infected in human HuH7 cells at 2.5 nM after 72 hrs by luciferase assay in presence of 0.04 nM daclatasvir", "assay_type": "functional, Hepacivirus hominis, Huh-7", "summary_of_the_method": "as §2"}, "Hepatitis C virus [23]": {"test_system": "Hepatitis C virus", "assay": "Antiviral activity against Hepatitis C virus genotype 1b Con 1 infected in human HuH7 cells at 40 nM after 72 hrs by luciferase assay in presence of 0.08 nM daclatasvir", "assay_type": "functional, Hepacivirus hominis, Huh-7", "summary_of_the_method": "as §1"}, "Hepatitis C virus [24]": {"test_system": "Hepatitis C virus", "assay": "Antiviral activity against Hepatitis C virus genotype 1b Con 1 infected in human HuH7 cells at 40 nM after 72 hrs by luciferase assay in presence of 20 uM clemizole", "assay_type": "functional, Hepacivirus hominis, Huh-7", "summary_of_the_method": "as §1"}, "Hepatitis C virus [25]": {"test_system": "Hepatitis C virus", "assay": "Antiviral activity against Hepatitis C virus genotype 1b Con 1 infected in human HuH7 cells at 10 nM after 72 hrs by luciferase assay in presence of 20 uM clemizole", "assay_type": "functional, Hepacivirus hominis, Huh-7", "summary_of_the_method": "as §2"}, "Hepatitis C virus [26]": {"test_system": "Hepatitis C virus", "assay": "Antiviral activity against Hepatitis C virus genotype 1b Con 1 infected in human HuH7 cells at 20 nM after 72 hrs by luciferase assay in presence of 120 nM sofobuvir", "assay_type": "functional, Hepacivirus hominis, Huh-7", "summary_of_the_method": "as §2"}, "Hepatitis C virus [27]": {"test_system": "Hepatitis C virus", "assay": "Antiviral activity against Hepatitis C virus genotype 1b Con 1 infected in human HuH7 cells at 40 nM after 72 hrs by luciferase assay in presence of 0.02 nM daclatasvir", "assay_type": "functional, Hepacivirus hominis, Huh-7", "summary_of_the_method": "as §1"}, "Hepatitis C virus [28]": {"test_system": "Hepatitis C virus", "assay": "Antiviral activity against Hepatitis C virus genotype 1b Con 1 infected in human HuH7 cells at 20 nM after 72 hrs by luciferase assay in presence of 12 nM simeprevir", "assay_type": "functional, Hepacivirus hominis, Huh-7", "summary_of_the_method": "as §2"}, "Hepatitis C virus [29]": {"test_system": "Hepatitis C virus", "assay": "Antiviral activity against Hepatitis C virus genotype 1b Con 1 infected in human HuH7 cells at 2.5 nM after 72 hrs by luciferase assay in presence of 0.08 nM daclatasvir", "assay_type": "functional, Hepacivirus hominis, Huh-7", "summary_of_the_method": "as §2"}, "Hepatitis C virus [30]": {"test_system": "Hepatitis C virus", "assay": "Antiviral activity against Hepatitis C virus genotype 1b Con 1 infected in human HuH7 cells at 5 nM after 72 hrs by luciferase assay in presence of 120 nM sofobuvir", "assay_type": "functional, Hepacivirus hominis, Huh-7", "summary_of_the_method": "as §1"}}, "data": [{"smiles": "O=C(c1nc2scc(C3CC3)n2c1Cl)N1CCN(C2CCCC2)C(=O)C1", "values": [{"measurement": "CI", "setting": "Hepatitis C virus [1]", "value": 0.95}, {"measurement": "EC50", "setting": "Hepatitis C virus [2]", "value": 0.016, "unit": "µM"}, {"measurement": "CI", "setting": "Hepatitis C virus [3]", "value": 1.05}, {"measurement": "CI", "setting": "Hepatitis C virus [4]", "value": 0.6}, {"measurement": "CI", "setting": "Hepatitis C virus [5]", "value": 0.68}, {"measurement": "CI", "setting": "Hepatitis C virus [6]", "value": 0.83}, {"measurement": "CI", "setting": "Hepatitis C virus [7]", "value": 1.03}, {"measurement": "CI", "setting": "Hepatitis C virus [8]", "value": 0.5}, {"measurement": "CI", "setting": "Hepatitis C virus [9]", "value": 0.64}, {"measurement": "CI", "setting": "Hepatitis C virus [10]", "value": 1.36}, {"measurement": "CI", "setting": "Hepatitis C virus [11]", "value": 0.77}, {"measurement": "CI", "setting": "Hepatitis C virus [12]", "value": 0.87}, {"measurement": "CI", "setting": "Hepatitis C virus [13]", "value": 1.31}, {"measurement": "CI", "setting": "Hepatitis C virus [14]", "value": 0.3}, {"measurement": "CI", "setting": "Hepatitis C virus [15]", "value": 0.87}, {"measurement": "CI", "setting": "Hepatitis C virus [16]", "value": 0.94}, {"measurement": "CI", "setting": "Hepatitis C virus [17]", "value": 1.14}, {"measurement": "CI", "setting": "Hepatitis C virus [18]", "value": 0.9}, {"measurement": "CI", "setting": "Hepatitis C virus [19]", "value": 1.84}, {"measurement": "CI", "setting": "Hepatitis C virus [20]", "value": 0.71}, {"measurement": "CI", "setting": "Hepatitis C virus [21]", "value": 0.88}, {"measurement": "CI", "setting": "Hepatitis C virus [22]", "value": 0.89}, {"measurement": "CI", "setting": "Hepatitis C virus [23]", "value": 0.53}, {"measurement": "CI", "setting": "Hepatitis C virus [24]", "value": 1.2}, {"measurement": "CI", "setting": "Hepatitis C virus [25]", "value": 1.16}, {"measurement": "CI", "setting": "Hepatitis C virus [26]", "value": 0.63}, {"measurement": "CI", "setting": "Hepatitis C virus [27]", "value": 0.78}, {"measurement": "CI", "setting": "Hepatitis C virus [28]", "value": 0.64}, {"measurement": "CI", "setting": "Hepatitis C virus [29]", "value": 0.66}, {"measurement": "CI", "setting": "Hepatitis C virus [30]", "value": 0.82}]}]}
